Assay outcomes from PubChem BioAssay.
A selection: hits, their analogues and other compounds. The true share with any hit is near 2.6%.
TNAP act hi DEA = TNAP (human) activation, high acceptor; P05186; purified TNAP, CDP-star luminescence, 1 M DEA, 30 min; active compounds read high; 0 = EDTA background, 1 = DMSO-only activity; activation factor at 20 µM; 200,000 tested, under 10 active;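 active = activation factor at least 2 at 20 µM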
Target sequence (P05186 whole entry, looked up): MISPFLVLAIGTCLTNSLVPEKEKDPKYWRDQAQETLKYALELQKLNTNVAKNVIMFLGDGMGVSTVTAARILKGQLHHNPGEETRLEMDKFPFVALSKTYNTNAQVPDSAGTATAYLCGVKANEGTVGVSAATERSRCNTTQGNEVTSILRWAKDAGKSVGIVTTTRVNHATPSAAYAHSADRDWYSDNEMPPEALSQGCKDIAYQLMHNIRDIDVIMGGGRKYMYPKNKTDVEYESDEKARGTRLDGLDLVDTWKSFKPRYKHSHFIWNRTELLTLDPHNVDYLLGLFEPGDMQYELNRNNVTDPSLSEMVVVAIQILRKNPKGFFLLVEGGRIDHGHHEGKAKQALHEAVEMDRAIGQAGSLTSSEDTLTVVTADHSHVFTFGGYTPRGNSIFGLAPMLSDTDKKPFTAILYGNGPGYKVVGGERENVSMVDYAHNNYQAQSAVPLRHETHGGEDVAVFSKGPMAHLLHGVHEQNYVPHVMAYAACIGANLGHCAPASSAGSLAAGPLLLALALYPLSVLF
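system = human TNAP | amount = enzyme diluted 1/800 final | reagent = 100 µM CDP-star substrate | signal = luminescent substrate turnover signal | dosing = one dose, 20 µM | benchmarks = EDTA negative control, DMSO positive control | measure = activation factor | timing = 30 min reaction, room temperature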
Arbovirus inh = antivirals against arbovirus infection | AID 1251 | arbovirus infection cell-based antiviral screen | 200,000 compounds, 0.37% hits | inhibition, % at 10 µM; in the data active = inhibition above about 30%
TNAP inh hiacc = blocks human TNAP under high phosphate acceptor concentration | purified TNAP, CDP-star luminescence, 1 M DEA | inhibition, % at 20 µM | 200,000 compounds, 0.03% hits | AID 1135;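 active = over 50% inhibition of tissue-nonspecific alkaline phosphatase at 20 µM in the single-dose screen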
WT yeast gro inh = growth inhibition of WT yeast, mitochondrial fusion screen; mitochondrial fusion phenotypic screen, WT strain; inhibition, % at 10 µM; 190,000 compounds, 2.1% hits; AID 1362; in the data active = inhibition above about 58%; tested in S. cerevisiae
TNAP inh no acc = TNAP (human) inhibition, acceptor-free conditions | purified TNAP, CDP-star luminescence, 30 min | P05186 | inhibition, % at 20 µM | AID 1012 | 200,000 compounds, 0.26% hits;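 active = tissue-nonspecific alkaline phosphatase inhibition above about 50% at 20 µM in the single-dose screen, limit read from the data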
Numbers stand for hits.

How did O=C(O)c1cccc(S(=O)(=O)Nc2ccccc2-c2ccccc2)c1 do in these assays?
TNAP act hi DEA: inactive; Arbovirus inh: inactive; TNAP inh hiacc: inactive; WT yeast gro inh: inactive; TNAP inh no acc: inactive

Results for CCCCN1C2=C(C(=O)CCC2)C(c2ccc(Cl)c(Cl)c2)C2=C1c1ccccc1C2=O (stereo not given) ?
TNAP act hi DEA: inactive; Arbovirus inh: inactive; TNAP inh hiacc: inactive; WT yeast gro inh: 67.4; TNAP inh no acc: inactive

Results for COc1cccc(Nc2nc(-c3cccs3)nc3ccccc23)c1 ?
TNAP act hi DEA: inactive; Arbovirus inh: inactive; TNAP inh hiacc: inactive; WT yeast gro inh: 66; TNAP inh no acc: inactive

How did O=C(Nc1cc(C(F)(F)F)cc(C(F)(F)F)c1)c1ccc(Cn2cc(C(F)(F)F)ccc2=O)cc1 do in these assays?
TNAP act hi DEA: inactive; Arbovirus inh: inactive; TNAP inh hiacc: inactive; WT yeast gro inh: inactive; TNAP inh no acc: inactive

Results for CCOc1ccc(C(C)=O)cc1CN1C(=O)NC(C)(C2CC2)C1=O (stereo not given) ?
TNAP act hi DEA: inactive; Arbovirus inh: inactive; TNAP inh hiacc: inactive; WT yeast gro inh: inactive; TNAP inh no acc: inactive

Results for N#CCCN(Cc1cccnc1)C(=S)Nc1ccccc1Cl ?
TNAP act hi DEA: inactive; Arbovirus inh: inactive; TNAP inh hiacc: inactive; WT yeast gro inh: inactive; TNAP inh no acc: inactive

How did Cc1ccc(C(=O)N2CCN(Cc3ccc4c(c3)OCO4)CC2)cc1[N+](=O)[O-] do in these assays?
TNAP act hi DEA: inactive; Arbovirus inh: inactive; TNAP inh hiacc: inactive; WT yeast gro inh: inactive; TNAP inh no acc: inactive

Results for CN(C)c1nc(OCCNC(=O)Nc2ccccc2)nc(N2CCOCC2)n1 ?
TNAP act hi DEA: inactive; Arbovirus inh: inactive; TNAP inh hiacc: inactive; WT yeast gro inh: inactive; TNAP inh no acc: inactive

How did O=C1Nc2ccc(F)cc2C12Nc1ccccc1-c1nnc(SCc3ccccc3)nc1O2 (stereo not given) do in these assays?
TNAP act hi DEA: inactive; Arbovirus inh: inactive; TNAP inh hiacc: inactive; WT yeast gro inh: inactive; TNAP inh no acc: inactive

What do the screens show for `CCCCC(=O)NC(c1ccc([N+](=O)[O-])cc1)c1c(O)ccc2ccccc12` (stereo not given)?
TNAP act hi DEA: inactive; Arbovirus inh: inactive; TNAP inh hiacc: inactive; WT yeast gro inh: 82.0; TNAP inh no acc: inactive

How did O=C(O)CC/C(=C\c1ccc(Cl)c([N+](=O)[O-])c1)c1nc2ccccc2s1 do in these assays?
TNAP act hi DEA: inactive; Arbovirus inh: inactive; TNAP inh hiacc: inactive; WT yeast gro inh: inactive; TNAP inh no acc: inactive

Results for CCOc1cc(/C=C2\CCC/C(=C\c3cc(Cl)c(O)c(OCC)c3)C2=O)cc(Cl)c1O ?
TNAP act hi DEA: inactive; Arbovirus inh: inactive; TNAP inh hiacc: 53; WT yeast gro inh: inactive; TNAP inh no acc: inactive

Results for Fc1ccc(Br)cc1C1C=C(c2ccc(Br)s2)Nc2ncnn21 (stereo not given) ?
TNAP act hi DEA: inactive; Arbovirus inh: 37; TNAP inh hiacc: inactive; WT yeast gro inh: inactive; TNAP inh no acc: inactive

Results for Cc1ccc(-c2cc(C(=O)N/N=C/c3c[nH]c4ccccc34)n[nH]2)o1 ?
TNAP act hi DEA: inactive; Arbovirus inh: inactive; TNAP inh hiacc: inactive; WT yeast gro inh: inactive; TNAP inh no acc: inactive

What do the screens show for `COc1ccc2c(c1)c1nc3ccccc3nc1n2Cc1ccc(OC)c(OC)c1`?
TNAP act hi DEA: inactive; Arbovirus inh: 33; TNAP inh hiacc: inactive; WT yeast gro inh: inactive; TNAP inh no acc: inactive

How did O=C1NC(=Nc2ccccc2)S/C1=C\c1cccn1-c1ccccc1 do in these assays?
TNAP act hi DEA: inactive; Arbovirus inh: inactive; TNAP inh hiacc: inactive; WT yeast gro inh: inactive; TNAP inh no acc: inactive

How did Cn1c(Oc2ccccc2NCc2cc(Br)ccc2O)cc(=O)n(C)c1=O do in these assays?
TNAP act hi DEA: inactive; Arbovirus inh: 31.5; TNAP inh hiacc: inactive; WT yeast gro inh: inactive; TNAP inh no acc: inactive

How did O=C(NCC(c1ccco1)N1CCN(c2ccccc2)CC1)c1ccc2c(c1)OCO2 (stereo not given) do in these assays?
TNAP act hi DEA: inactive; Arbovirus inh: inactive; TNAP inh hiacc: inactive; WT yeast gro inh: inactive; TNAP inh no acc: inactive

What do the screens show for `Cc1c(NC2=CC(=O)CC(C)(C)C2)ccc([N+](=O)[O-])c1C`?
TNAP act hi DEA: inactive; Arbovirus inh: inactive; TNAP inh hiacc: inactive; WT yeast gro inh: inactive; TNAP inh no acc: inactive

How did Cc1cc(=O)oc(C)c1C(=O)Nc1ccc2nsnc2c1 do in these assays?
TNAP act hi DEA: inactive; Arbovirus inh: inactive; TNAP inh hiacc: inactive; WT yeast gro inh: 94; TNAP inh no acc: inactive

Results for COc1ccc(-n2cc(-c3ccccc3)c3c(N4CC(C)OC(C)C4)ncnc32)cc1 (stereo not given) ?
TNAP act hi DEA: inactive; Arbovirus inh: inactive; TNAP inh hiacc: inactive; WT yeast gro inh: 68; TNAP inh no acc: inactive

How did COc1ccc(N2CCN(c3nc(-c4cccs4)nc4ccccc34)CC2)cc1 do in these assays?
TNAP act hi DEA: inactive; Arbovirus inh: inactive; TNAP inh hiacc: inactive; WT yeast gro inh: inactive; TNAP inh no acc: inactive
